The target of data set [1] is Cyclooxygenase (Homo sapiens, UniProt P35354+P23219). The data set is described as follows: Modulation of COX1/2-mediated PGF2a level in human M1 macrophages derived from LPS/IFNgamma-polarized human monocyte derived macrophages at 3 uM preincubated for 15 mins followed by Escherichia coli (O6:K2:H1) challenge for 90 mins by LC-MS/MS analysis. It is filed as protein assay. To be noted: 1.5 h. An outline of the steps: (§1)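 Monocytes differentiated 6 days with GM-CSF (20 ng/ml) in RPMI/10% FCS, then polarized 48 h with LPS 100 ng/ml plus IFN-γ 20 ng/ml (M1). Cells (2 × 10^6) in PBS with 1 mM CaCl2 pre-incubated 15 min at 37 °C with 3 µM compound or 0.1% DMSO, then E. coli O6:K2:H1 (1:50) for 90 min. Methanol with deuterated standards added; SPE; UPLC-MS/MS; expressed as % of vehicle.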

Data set [2] concerns the target T1, Polyunsaturated fatty acid lipoxygenase ALOX15 (Homo sapiens) (UniProt P16050).
T1 sequence (whole entry): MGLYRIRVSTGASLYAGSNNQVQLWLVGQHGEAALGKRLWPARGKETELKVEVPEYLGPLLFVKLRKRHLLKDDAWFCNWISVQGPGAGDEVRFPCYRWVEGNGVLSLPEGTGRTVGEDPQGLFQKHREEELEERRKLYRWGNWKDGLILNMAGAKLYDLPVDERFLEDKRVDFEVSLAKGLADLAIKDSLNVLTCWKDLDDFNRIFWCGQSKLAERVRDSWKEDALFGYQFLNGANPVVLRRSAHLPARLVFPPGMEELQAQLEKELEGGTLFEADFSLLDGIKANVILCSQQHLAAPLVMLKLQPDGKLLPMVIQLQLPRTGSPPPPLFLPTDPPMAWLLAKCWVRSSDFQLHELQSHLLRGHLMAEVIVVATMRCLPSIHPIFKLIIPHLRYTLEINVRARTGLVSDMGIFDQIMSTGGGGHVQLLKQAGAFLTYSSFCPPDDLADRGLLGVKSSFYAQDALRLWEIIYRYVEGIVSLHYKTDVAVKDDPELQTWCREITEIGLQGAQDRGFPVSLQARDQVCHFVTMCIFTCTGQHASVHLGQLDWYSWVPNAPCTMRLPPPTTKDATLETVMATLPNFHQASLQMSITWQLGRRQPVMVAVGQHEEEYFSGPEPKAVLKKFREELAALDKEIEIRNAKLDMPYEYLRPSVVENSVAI
The data set can be described thus: Modulation of 15-LO-mediated 7-HDHA level in human M2 macrophages derived from IL4-polarized human monocyte derived macrophages at 3 uM preincubated for 15 mins followed by Escherichia coli (O6:K2:H1) challenge for 90 mins by LC-MS/MS analysis. An outline of the steps: (§2)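 Monocytes differentiated 6 days with M-CSF (20 ng/ml), then polarized 48 h with IL-4 20 ng/ml (M2). Cells (2 × 10^6) in PBS/1 mM CaCl2 pre-incubated 15 min at 37 °C with 3 µM compound or 0.1% DMSO, then challenged with E. coli O6:K2:H1 (1:50) for 90 min. Lipid mediators extracted by SPE with deuterated internal standards and quantified by UPLC-MS/MS as % of vehicle.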

Data set [3] deals with T2, Prostaglandin E synthase (Homo sapiens, UniProt O14684).
T2 sequence (O14684 whole entry): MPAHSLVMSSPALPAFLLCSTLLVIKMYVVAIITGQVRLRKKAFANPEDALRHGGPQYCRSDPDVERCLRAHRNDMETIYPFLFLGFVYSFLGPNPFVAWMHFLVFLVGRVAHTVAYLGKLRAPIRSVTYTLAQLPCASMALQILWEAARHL
The data set is described as follows: Inhibition of mPGES-1 isolated from microsomes of interleukin-1 beta-stimulated human A549 cells using PGH2 as substrate preincubated for 15 mins followed by substrate addition measured after 1 min by RP-HPLC analysis. In short, it runs like this:
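Microsomes from A549 cells treated with IL-1β (1 ng/ml, 72 h), diluted in 0.1 M potassium phosphate pH 7.4 with 2.5 mM glutathione. Pre-incubated 15 min with compound or DMSO, then 20 µM PGH2 (final) for 1 min at 4 °C. IC50 from 4-5 concentrations.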

Data set [4] relates to Mus musculus. The data set can be described thus: Antiinflammatory activity in CD-1 mouse assessed as reduction in zymosan-induced LTC4 formation in peritoneal cavity at 10 mg/kg, ip preincubated for 30 mins followed by zymosan addition measured after 30 mins by ELISA. It is filed as functional, organism-based. An outline of the steps: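 CD-1 male mice (6-8 weeks), n=6 per group, given 10 mg/kg i.p. in 2% DMSO/saline vehicle 30 min before i.p. zymosan (500 µL of 2 mg/mL suspension). Peritoneal cavity washed with 3 ml PBS 30 min after zymosan; LTC4 measured in exudate. One-way ANOVA with Bonferroni test.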
A general note: An ELISA detects its analyte on a solid surface through an enzyme-linked reagent.

The target of data set [5] is T3, Prostaglandin E synthase (Homo sapiens) (UniProt O14684).
T3 sequence (whole entry): T2 sequence (O14684 whole entry)
The data set can be described thus: Inhibition of mPGES-1 in LPS/IFNgamma-differentiated human M1 macrophages assessed as effect on PGE2 level at 3 uM preincubated for 15 mins followed by Escherichia coli (O6:K2:H1) challenge for 90 mins by LC-MS/MS analysis. Set-up: scale not given: the % may be the effect or the level left. An outline of the steps:
as §1

Data set [6] deals with T1, Polyunsaturated fatty acid lipoxygenase ALOX15 (Homo sapiens). The data set can be described thus: Modulation of 15-LO-mediated 15-HETE level in human M2 macrophages derived from IL4-polarized human monocyte derived macrophages at 3 uM preincubated for 15 mins followed by Escherichia coli (O6:K2:H1) challenge for 90 mins by LC-MS/MS analysis. In short, it runs like this: as §2

For data set [7], the species on record is Homo sapiens. The data set can be described thus: Modulation of LO-mediated AT-PD1 level in human M2 macrophages derived from IL4-polarized human monocyte derived macrophages at 3 uM preincubated for 15 mins followed by Escherichia coli (O6:K2:H1) challenge for 90 mins by LC-MS/MS analysis. In short, it runs like this: as §2
For data set [8], the species on record is Homo sapiens. The data set can be described thus: Modulation of LO-mediated RvE3 level in human M2 macrophages derived from IL4-polarized human monocyte derived macrophages at 3 uM preincubated for 15 mins followed by Escherichia coli (O6:K2:H1) challenge for 90 mins by LC-MS/MS analysis. In short, it runs like this: as §2

The IC50 is the concentration that inhibits the measured activity by half.

Activity calls are given as the source filed them. The rule behind the calls is not given here.

Take `O=C(O)c1ccc(N(Cc2cccc(OCc3ccccc3)c2)S(=O)(=O)c2ccc(-c3ccccc3)cc2)cc1`: the Activity in data set [1] came out at 142%; in data set [2], 107%; in data set [5], 72%; in data set [6], 135%; in data set [7], 106%; in data set [8], 121%. In data set [3], this molecule returned an IC50 of 700 nM. The outcome in data set [4] was Active.

The values are drawn from ChEMBL document CHEMBL4270576, “Discovery of a benzenesulfonamide-based dual inhibitor of microsomal prostaglandin E2 synthase-1 and 5-lipoxygenase that favorably modulates lipid mediator biosynthesis in inflammation” (Eur J Med Chem, 2018).
